The nature of series [1]: folding enthalpy; higher = less favourable; fluorescence melt of hairpins on a sequencing array, two-state fit. The following applies: sodium 0.088 M. The essentials: (§1)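 On a sequenced MiSeq flow cell, library hairpins with annealed Cy3 and quencher oligos were imaged for Cy3 fluorescence in 2.5 °C steps up to 60 °C, in 50 mM Na-HEPES pH 8.0, 25 mM NaCl. Normalisation used pre-quench Cy3 and control constructs. Bootstrapped two-state fits gave melting temperature and folding enthalpy, combined by inverse variance across four replicates and with fitted temperatures raised by 9.35 °C to match UV melts.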

The nature of series [2]: melting temperature; fluorescence melt of hairpins on a sequencing array, two-state fit, raised by 9.35 °C to match UV melts. Conditions: sodium 0.088 M. The essentials:
as §1

As for GGGGATCCGAAAGGACCC (((..(((....)))))), the folding enthalpy in series [1] was -36.7 kcal/mol. The Tm in series [2] is 53.9 °C.

Turning to GATCCGGCCCCGGATC ((((((....)))))), in series [1], the folding enthalpy is -47.8 kcal/mol. The Tm in series [2] is 61.1 °C.

As for GCTTAGCGAAAGCTCAGC (((.(((....))).))), the folding enthalpy in series [1] is -33.7 kcal/mol. The Tm in series [2] is 49.1 °C.

Take GAGGTCCCGAAAGGGCTC (((..(((....)))))): the folding enthalpy in series [1] was -13.7 kcal/mol. Moreover, the Tm in series [2] came out at 37.6 °C.

With GCTCAGCGAAAGCTAAGC (((.(((....))).))), the folding enthalpy in series [1] is -40.3 kcal/mol. Further, in series [2], the Tm worked out at 46.7 °C.

On to GGGACTCGAAAGAGCCC (((.(((....)))))), for which the folding enthalpy in series [1] was -28.8 kcal/mol. Moreover, in series [2], the Tm is 54.9 °C.

Turning to GGTGCTACGAAAGTAACC (((..(((....)))))), the folding enthalpy in series [1] is -13.5 kcal/mol. Moreover, in series [2], the Tm is 29.1 °C.

With GGAATCGGAAACGACTCC (((.(((....))).))), the folding enthalpy in series [1] is -28.9 kcal/mol. Besides, the Tm in series [2] worked out at 40.4 °C.

Consider GATCATAGTATGATC ((((((...)))))), for which the folding enthalpy in series [1] is -35.6 kcal/mol. For the same sequence, in series [2], the Tm came to 47.2 °C.

For the sequence GTGGACGAAAGTCACAC ((((((....))).))), in series [1], the folding enthalpy was -20.9 kcal/mol. Moreover, the Tm in series [2] came out at 50 °C.

For the sequence GGCCTAACGAAAGTTGCC (((..(((....)))))), in series [1], the folding enthalpy is -20.9 kcal/mol. Moreover, in series [2], the Tm is 38.7 °C.

Turning to GATCTATACGTAGATC ((((((....)))))), the folding enthalpy in series [1] is -40.1 kcal/mol. Moreover, the Tm in series [2] stood at 45.3 °C.

For GTTGCGGGAAACCACAAC ((((.((....)).)))), the folding enthalpy in series [1] is -38.2 kcal/mol. For the same sequence, the Tm in series [2] stood at 46.1 °C.

CGAATACGGAAACGTTCG (((..(((....)))))): in series [1], the folding enthalpy is -24.9 kcal/mol. The Tm in series [2] was determined as 34 °C.

Regarding GCAGCCGGAAACGGCCAC (..((((....))))..), in series [1], the folding enthalpy is -9.09 kcal/mol. The Tm in series [2] is 36.2 °C.

Consider GATCAGGATCCTGATC ((((((....)))))), for which, in series [1], the folding enthalpy is -53.1 kcal/mol. Moreover, the Tm in series [2] was 54.3 °C.

As to GATCTTCTTAAGATC ((((((...)))))), the folding enthalpy in series [1] is -30.1 kcal/mol. Besides, in series [2], the Tm came to 44.3 °C.

Take GGCGAGGGAAACTTCGCC (((((.(....).))))): the folding enthalpy in series [1] is -50.1 kcal/mol. Moreover, in series [2], the Tm worked out at 57.4 °C.

For the sequence GCAATAGGAAACTACTGC (((.(((....))).))), the folding enthalpy in series [1] was -14.5 kcal/mol. Further, the Tm in series [2] came to 29.8 °C.

For the sequence GTGACTGGAAACAGTTGC (..((((....))))..), the folding enthalpy in series [1] is -22.9 kcal/mol. The Tm in series [2] was 39.3 °C.

Consider GGTCATCGAAAGATAACC (((.(((....))).))), for which the folding enthalpy in series [1] was -26.8 kcal/mol. For the same sequence, the Tm in series [2] came to 39.4 °C.

On to GGCGGCGAAAGCCTTGCC ((((((....)))..))), for which the folding enthalpy in series [1] was -19.2 kcal/mol. Moreover, in series [2], the Tm came out at 55.1 °C.

GTCGTAGGAAACTACGGC (.(((((....))))).): the folding enthalpy in series [1] was -36.3 kcal/mol. Further, the Tm in series [2] stood at 52.8 °C.

Consider GGTCCCCCGAAAGGGACC (((..(((....)))))), for which the folding enthalpy in series [1] was -29.9 kcal/mol. The Tm in series [2] was 63.9 °C.

For the sequence GGTGGGCCGAAAGGCACC (((..(((....)))))), in series [1], the folding enthalpy is -10.5 kcal/mol. For the same sequence, the Tm in series [2] was 50.5 °C.

As to GTGGCAGGAAACCACCAC ((((..(....)..)))), the folding enthalpy in series [1] is -22.5 kcal/mol. Moreover, the Tm in series [2] was 35 °C.

For GGTATCCGAAAGGAGACC (((.(((....))).))), the folding enthalpy in series [1] is -43 kcal/mol. Further, in series [2], the Tm was 58.5 °C.

For the sequence GTCCACGAAAGTGGGAC ((((((....))).))), the folding enthalpy in series [1] is -13.6 kcal/mol. In addition, in series [2], the Tm worked out at 58.3 °C.

As to GGTTTCCGAAAGGAGACC (((.(((....))).))), the folding enthalpy in series [1] was -51 kcal/mol. Besides, the Tm in series [2] was determined as 54.4 °C.

Take GCGTTATACGC ((((...)))): in series [1], the folding enthalpy is -20.4 kcal/mol. The Tm in series [2] came to 61.3 °C.

GATCCCCGGGGGGATC ((((((....)))))): the folding enthalpy in series [1] was -29.9 kcal/mol. Further, in series [2], the Tm stood at 66.6 °C.

Consider GTATTCGAAAGAATCTAC ((((((....)))..))), for which the folding enthalpy in series [1] was -10.7 kcal/mol. Moreover, the Tm in series [2] amounted to 33.3 °C.

Turning to GTAACTGGAAACGGTTAC (((((.(....).))))), the folding enthalpy in series [1] is -32.6 kcal/mol. Also, the Tm in series [2] was found to be 44.1 °C.

Regarding GACGCCGAAAGGCGGTC ((((((....))).))), the folding enthalpy in series [1] is -9.77 kcal/mol. Further, the Tm in series [2] stood at 64.9 °C.

For GAGGGCGAAAGCCGTCTC ((((((....)))..))), the folding enthalpy in series [1] is -20.4 kcal/mol. In series [2], the Tm stood at 59 °C.

For the sequence GAGGACGCGAAAGCGCTC (((..(((....)))))), the folding enthalpy in series [1] is -12.9 kcal/mol. In series [2], the Tm came out at 36.9 °C.

Regarding GATCCCGAAAGGGTGATC ((((((....)))..))), the folding enthalpy in series [1] is -16.1 kcal/mol. Besides, the Tm in series [2] is 39.8 °C.

The values above are taken from the array DNA melting data of Ke et al. (doi:10.1101/2024.01.08.574731).
